Experimental data as given in ChEMBL document CHEMBL4842354, “Synthesis, structure-activity relationships, cocrystallization and cellular characterization of novel smHDAC8 inhibitors for the treatment of schistosomiasis” (Eur J Med Chem, 2021).

Tests used:
Histone deacetylase 8 [1] = biological target: T1, Histone deacetylase 8 (Homo sapiens, UniProt Q9BY41); assay: Inhibition of human recombinant HDAC8 using H2N-Arg-His-Lys(Ac)-Lys(Ac)-AMC as substrate after 90 mins by fluorescence based micro plate assay
T1 sequence (Q9BY41 whole entry): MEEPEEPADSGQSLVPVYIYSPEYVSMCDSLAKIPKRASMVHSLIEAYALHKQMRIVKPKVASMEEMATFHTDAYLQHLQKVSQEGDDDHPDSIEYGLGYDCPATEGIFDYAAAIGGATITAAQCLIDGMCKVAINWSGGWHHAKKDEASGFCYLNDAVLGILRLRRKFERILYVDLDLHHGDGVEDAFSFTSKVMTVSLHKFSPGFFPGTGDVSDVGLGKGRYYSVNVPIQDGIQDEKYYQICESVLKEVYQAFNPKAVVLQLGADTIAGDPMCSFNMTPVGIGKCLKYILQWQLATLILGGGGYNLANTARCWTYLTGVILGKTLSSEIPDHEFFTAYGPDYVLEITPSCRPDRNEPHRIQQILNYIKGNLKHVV

Histone deacetylase 8 [2] = biological target: T2, Histone deacetylase 8 (Schistosoma mansoni, UniProt A5H660); assay: Inhibition of Schistosoma mansoni HDAC8 using Fluor de Lys as substrate incubated for 90 mins by fluorescence method
T2 sequence (A5H660 whole entry): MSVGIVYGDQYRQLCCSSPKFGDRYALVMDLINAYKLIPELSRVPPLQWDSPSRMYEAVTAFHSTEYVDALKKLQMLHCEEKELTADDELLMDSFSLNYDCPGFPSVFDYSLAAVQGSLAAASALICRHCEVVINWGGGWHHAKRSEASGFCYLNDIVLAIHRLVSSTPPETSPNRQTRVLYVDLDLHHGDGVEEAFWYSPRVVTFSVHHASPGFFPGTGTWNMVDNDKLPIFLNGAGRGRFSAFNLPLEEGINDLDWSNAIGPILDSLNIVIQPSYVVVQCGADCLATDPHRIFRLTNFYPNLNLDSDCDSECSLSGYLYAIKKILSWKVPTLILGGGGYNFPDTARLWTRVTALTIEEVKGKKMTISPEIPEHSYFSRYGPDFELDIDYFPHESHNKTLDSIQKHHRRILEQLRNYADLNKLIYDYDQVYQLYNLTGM
In short: (§1)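 Recombinant smHDAC8 or hHDAC8 (Romier lab) run to Fluor de Lys HDAC8 kit protocol. Substrate H2N-Arg-His-Lys(Ac)-Lys(Ac)-AMC at 50 μM with increasing inhibitor concentrations, 90 min at 37°C. Stop solution holding inhibitor plus trypsin, then 20 min at 37°C to release AMC. Fluorescence read at Ex 355/Em 460 nm.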

Schistosoma mansoni [3] = assay: Antischistosomal activity against Schistosoma mansoni schistosomula at 10 uM incubated for 48 hrs by Alamar Blue assay; format: functional
In short: (§2)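 S. mansoni newly transformed schistosomula from mechanically transformed cercariae, 100 NTS/well in Medium 199 with 10% FCS, penicillin, streptomycin and rifampicin. Pre-cultured 3 h at 37°C, 5% CO2. Compounds from 20 mM DMSO stocks, final 10 or 20 μM. Alamar Blue added after 48 h exposure, then 24 h more. Resorufin read at Ex 530/Em 590 nm. Live and ethanol-killed larvae as controls; triplicate wells, two biological replicates.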

Schistosoma mansoni [4] = assay: Antischistosomal activity against Schistosoma mansoni schistosomula at 20 uM incubated for 48 hrs by Alamar Blue assay; format: functional; in short: as §2
HEK293 = assay: Cytotoxicity against human HEK293 assessed as reduction in cell viability at 50 uM measured for 24 hrs by Alamar Blue assay; format: cell-based; settings: hek293, 24 h
In short: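 HEK293 cells in DMEM with 10% FCS and 5 mM glutamine at 37°C, 5% CO2, seeded at 1.5×10^3 cells/well. Compounds added at 50 μM. AlamarBlue added after 24 h and incubated a further 21 h. Resorufin fluorescence read at Ex 530/Em 590 nm. Triplicates; daunorubicin positive control.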

[5] = biological target: T3, Protein deacetylase HDAC6 (Homo sapiens, UniProt Q9UBN7); assay: Inhibition of recombinant human HDAC6 using ZMAL as substrate incubated for 90 mins by fluorescence based micro plate assay
T3 sequence (Q9UBN7 whole entry): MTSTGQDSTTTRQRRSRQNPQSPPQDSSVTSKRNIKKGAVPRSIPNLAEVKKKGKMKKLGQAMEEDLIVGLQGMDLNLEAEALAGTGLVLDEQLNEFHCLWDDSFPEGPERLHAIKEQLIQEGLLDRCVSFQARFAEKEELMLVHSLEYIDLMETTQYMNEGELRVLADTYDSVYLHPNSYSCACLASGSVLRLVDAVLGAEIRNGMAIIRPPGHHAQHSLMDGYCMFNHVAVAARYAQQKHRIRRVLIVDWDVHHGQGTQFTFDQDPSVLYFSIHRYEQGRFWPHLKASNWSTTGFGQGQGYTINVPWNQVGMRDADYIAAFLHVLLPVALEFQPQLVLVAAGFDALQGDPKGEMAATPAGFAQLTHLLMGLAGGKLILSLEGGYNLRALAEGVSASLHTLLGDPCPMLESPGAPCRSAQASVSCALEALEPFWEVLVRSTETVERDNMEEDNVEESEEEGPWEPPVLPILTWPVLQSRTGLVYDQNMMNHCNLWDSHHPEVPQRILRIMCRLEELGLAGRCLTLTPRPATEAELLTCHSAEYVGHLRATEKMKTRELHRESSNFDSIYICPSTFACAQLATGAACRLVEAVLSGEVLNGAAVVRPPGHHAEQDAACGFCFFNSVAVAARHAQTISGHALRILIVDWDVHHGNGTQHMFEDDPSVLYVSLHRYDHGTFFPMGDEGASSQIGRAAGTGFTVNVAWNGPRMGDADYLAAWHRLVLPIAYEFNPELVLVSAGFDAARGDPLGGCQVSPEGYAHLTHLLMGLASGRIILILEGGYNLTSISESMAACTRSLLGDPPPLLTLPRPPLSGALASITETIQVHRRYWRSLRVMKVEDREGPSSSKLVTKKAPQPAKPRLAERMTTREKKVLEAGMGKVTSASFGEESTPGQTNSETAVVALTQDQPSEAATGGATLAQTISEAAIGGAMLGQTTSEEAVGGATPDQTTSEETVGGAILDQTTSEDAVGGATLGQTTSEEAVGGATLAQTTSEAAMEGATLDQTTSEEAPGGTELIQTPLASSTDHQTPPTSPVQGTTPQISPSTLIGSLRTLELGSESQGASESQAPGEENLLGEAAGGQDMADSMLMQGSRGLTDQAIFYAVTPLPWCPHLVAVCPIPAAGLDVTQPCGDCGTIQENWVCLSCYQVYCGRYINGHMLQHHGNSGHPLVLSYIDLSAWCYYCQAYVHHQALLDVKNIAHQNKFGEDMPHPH

Histone deacetylase 1 = Histone deacetylase 1 (Homo sapiens, UniProt Q13547); assay: Inhibition of recombinant human HDAC1 using ZMAL as substrate incubated for 90 mins by fluorescence based micro plate assay
Histone deacetylase 1, sequence (Q13547 whole entry): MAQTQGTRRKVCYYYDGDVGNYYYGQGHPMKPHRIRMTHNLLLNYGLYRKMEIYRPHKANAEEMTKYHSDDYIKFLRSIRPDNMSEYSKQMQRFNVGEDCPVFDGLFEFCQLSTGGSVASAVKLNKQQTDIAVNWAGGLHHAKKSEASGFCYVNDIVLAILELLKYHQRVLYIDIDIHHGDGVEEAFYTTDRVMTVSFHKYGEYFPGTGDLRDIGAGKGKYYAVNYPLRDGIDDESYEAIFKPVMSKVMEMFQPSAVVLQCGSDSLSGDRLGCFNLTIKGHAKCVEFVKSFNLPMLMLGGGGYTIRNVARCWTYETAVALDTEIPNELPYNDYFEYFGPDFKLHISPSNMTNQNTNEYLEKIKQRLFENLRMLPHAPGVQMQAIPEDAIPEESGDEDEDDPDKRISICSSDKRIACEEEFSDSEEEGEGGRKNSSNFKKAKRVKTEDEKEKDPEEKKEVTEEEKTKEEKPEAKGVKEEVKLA

[6] = biological target: T4, Histone deacetylase 8 (Homo sapiens) (UniProt Q9BY41); assay: Inhibition of human recombinant HDAC8 at 1 uM using H2N-Arg-His-Lys(Ac)-Lys(Ac)-AMC as substrate after 90 mins by fluorescence based micro plate assay; in short: as §1
T4 sequence (whole entry): T1 sequence (Q9BY41 whole entry)

Row | IC50 (Histone deacetylase 8 [1]) | IC50 (Histone deacetylase 8 [2]) | IC50 [5] | IC50 (Histone deacetylase 1) | inhibition [6] | Structure (SMILES) | Activity (Schistosoma mansoni [3]) | Activity (Schistosoma mansoni [4]) | Activity (HEK293)
1 | 860 nM | 450 nM | – | – | – | COc1ccc(C(=O)NO)cc1NCc1cccc2c1oc1ccccc12 | – | – | –
2 | 450 nM | 400 nM | 160 nM | 10.9 µM | – | O=C(NO)c1ccc(Cl)c(NC(=O)c2ccc(-c3ccccc3)cc2)c1 | 62.3% | 55.1% | 81.7%
3 | 140 nM | 110 nM | 20 nM | 0.36 µM | – | CCCOc1ccc(C(C)=O)cc1C(=O)Nc1cc(C(=O)NO)ccc1C | 45.2% | 34% | 68.8%
4 | 590 nM | 160 nM | 120 nM | 7.7 µM | – | CCOc1ccc(C(C)=O)cc1NC(=O)c1cccc(C(=O)NO)c1 | 81% | 67.3% | 81.2%
5 | – | 320 nM | – | – | 48% | COc1ccc(C(=O)NO)cc1NC(=O)c1ccc(-c2ccc(F)cc2)cc1Cl | 74.6% | 60.5% | 83.5%
6 | – | 330 nM | 600 nM | 3.37 µM | – | Cc1ccc(C(=O)NO)cc1C(=O)Nc1ccc(Cl)cc1 | 69.1% | 50.2% | 67.6%
7 | – | 2080 nM | – | – | 63% | COc1ccc(C(=O)Nc2cc(C(=O)NO)ccc2OC)c(OC)c1 | 65.3% | 66.5% | 88.4%
8 | 180 nM | 330 nM | – | – | – | COc1ccc(C(=O)NO)cc1NC(=O)c1cccc2cccnc12 | 62% | 40% | 77%
9 | 220 nM | 100 nM | 1500 nM | 3.88 µM | – | CSc1ccc(C(=O)NO)cc1NC(=O)c1ccc(-c2ccccc2)cc1 | 57.4% | 64.9% | 82.3%
10 | 290 nM | 200 nM | – | – | – | COc1ccc(C(=O)NO)cc1NC(=O)c1ccc2[nH]c3c(c2c1)CN(C)CC3.Cl | 98% | 100% | 71.1%
11 | 130 nM | 290 nM | 390 nM | – | – | COc1ccc(C(=O)NO)cc1NC(=O)c1ccc(-c2ccccc2)cc1 | 64.8% | 33.4% | 12.3%
12 | 90 nM | 180 nM | – | – | – | COc1ccc(C(C)=O)cc1NC(=O)c1cc(C(=O)NO)ccc1C | 75.2% | 69.5% | 94.8%
13 | 90 nM | 290 nM | – | – | – | COc1ccc(C(C)=O)cc1NC(=O)c1cc(C(=O)NO)ccc1Cl | 62.6% | 32.3% | 89.1%
14 | – | 610 nM | – | – | 59% | COc1ccc(C(=O)NO)cc1NC(=O)c1cccc(OCc2ccccc2)c1 | 61% | 56.2% | 95.4%
15 | – | 280 nM | – | – | 25% | O=C(NO)c1ccc(Cl)c(NC(=O)c2ccc(-c3ccc(F)cc3)cc2Cl)c1 | 63.4% | 56.6% | 82.2%
16 | – | 730 nM | – | – | – | COc1ccc(C(=O)NO)cc1NC(=O)c1ccc(OC(C)C)cc1 | 72.6% | 56.2% | 93.1%
17 | – | 330 nM | – | – | 61% | CCOc1ccc(C(C)=O)cc1NC(=O)c1cc(C(=O)NO)ccc1OC | 64.3% | 56.7% | 59.9%
18 | – | 180 nM | – | – | 31% | COc1ccc(C(=O)NO)cc1C(=O)Nc1ccc(Cl)cc1Cl | 88.2% | 83.4% | 58.3%
19 | – | 310 nM | – | – | – | COc1ccc(C(=O)NO)cc1C(=O)Nc1ccc(Cl)cc1 | 77.3% | 59.2% | 27.5%
20 | – | – | – | – | – | O=C(C1CCCCC1)N1CC(=O)N2CCc3ccccc3C2C1 (stereo not drawn) [PRAZIQUANTEL] | 92.1% | 88.9% | 99.3%
21 | 70 nM | 210 nM | – | – | – | CCOc1ccc(C(C)=O)cc1NC(=O)c1cc(C(=O)NO)ccc1C | 42.1% | 37% | 87.7%
22 | – | 580 nM | – | – | 29% | COc1ccc(C(=O)NO)cc1NC(=O)c1nc2ccccc2[nH]1 | 69.5% | 47.1% | 83.5%
23 | – | 520 nM | – | – | 34% | Cc1ccc(C(=O)NO)cc1NC(=O)c1cccc(OCc2c(Cl)cccc2Cl)c1 | 38.4% | 22.3% | 66.6%
24 | – | 450 nM | – | – | 60% | Cc1ccc(C(=O)NO)cc1NC(=O)c1cccc(OCc2ccccc2)c1 | 67.3% | 46.5% | 81.4%
25 | 150 nM | 320 nM | – | – | – | COc1ccc(C(=O)NO)cc1NC(=O)c1cccc2c1/C(=N/O)c1ccccc1-2 | 98.5% | 96% | 76.6%
26 | 100 nM | 220 nM | – | – | – | COc1ccc(C(=O)NO)cc1C(=O)Nc1ccc2sccc2c1 | 82.1% | 77.1% | 95.6%
27 | – | 730 nM | – | – | 66% | CCCOc1ccc(C(=O)Nc2cc(C(=O)NO)ccc2OC)cc1 | 70.7% | 51.6% | 93.2%
